Assays:
[1] = target: Cyclin-dependent kinase 4/G1/S-specific cyclin-D1 (Homo sapiens, UniProt P11802); assay: Inhibition of recombinant CDK4/CycD1
Insulin receptor = Insulin receptor (Homo sapiens, UniProt P06213); assay: Inhibition of recombinant INSR
Angiopoietin-1 receptor = Angiopoietin-1 receptor (Homo sapiens, UniProt Q02763); assay: Inhibition of recombinant TIE2
[2] = target: T1, Serine/threonine-protein kinase PLK4 (Homo sapiens, UniProt O00444); assay: Inhibition of recombinant SAK
T1 sequence (O00444 whole entry): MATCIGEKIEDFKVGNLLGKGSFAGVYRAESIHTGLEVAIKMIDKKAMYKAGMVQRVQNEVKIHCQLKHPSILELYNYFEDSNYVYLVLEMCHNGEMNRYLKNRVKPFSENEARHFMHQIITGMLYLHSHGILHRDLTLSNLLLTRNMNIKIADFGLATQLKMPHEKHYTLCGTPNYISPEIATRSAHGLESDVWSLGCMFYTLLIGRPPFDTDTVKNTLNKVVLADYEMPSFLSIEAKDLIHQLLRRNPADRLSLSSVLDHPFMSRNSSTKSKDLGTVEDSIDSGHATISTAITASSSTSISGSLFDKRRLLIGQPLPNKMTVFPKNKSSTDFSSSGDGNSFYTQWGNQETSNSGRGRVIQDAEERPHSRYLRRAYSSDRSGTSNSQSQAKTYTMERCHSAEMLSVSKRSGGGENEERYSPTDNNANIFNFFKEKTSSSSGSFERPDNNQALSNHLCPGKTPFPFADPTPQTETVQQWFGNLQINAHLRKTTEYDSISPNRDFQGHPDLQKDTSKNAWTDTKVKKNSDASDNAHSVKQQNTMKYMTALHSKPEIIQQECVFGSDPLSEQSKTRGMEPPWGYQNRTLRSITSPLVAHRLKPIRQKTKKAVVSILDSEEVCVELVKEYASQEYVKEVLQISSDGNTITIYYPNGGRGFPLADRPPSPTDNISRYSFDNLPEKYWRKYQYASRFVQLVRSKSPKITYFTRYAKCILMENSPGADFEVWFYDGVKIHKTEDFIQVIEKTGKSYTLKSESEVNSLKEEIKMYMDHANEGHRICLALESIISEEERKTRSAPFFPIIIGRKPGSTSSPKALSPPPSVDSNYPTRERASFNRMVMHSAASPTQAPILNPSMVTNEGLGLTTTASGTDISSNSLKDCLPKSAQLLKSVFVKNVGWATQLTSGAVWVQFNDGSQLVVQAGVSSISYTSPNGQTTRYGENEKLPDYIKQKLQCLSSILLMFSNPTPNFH

[3] = target: Hepatocyte growth factor receptor (Homo sapiens, UniProt P08581); assay: Inhibition of recombinant MET
[4] = target: Insulin-like growth factor 1 receptor (Homo sapiens, UniProt P08069); assay: Inhibition of recombinant IGF1R
Outline: (§1)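 Purified recombinant kinase, 50 µL reaction. 1 µM [γ-33P]-ATP with substrate; compound added in 10% DMSO. Tested over several concentrations; IC50 in g/mL.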

[5] = target: Platelet-derived growth factor receptor beta (Homo sapiens, UniProt P09619); assay: Inhibition of recombinant PDGFRbeta
[6] = target: Serine/threonine-protein kinase PLK1 (Homo sapiens, UniProt P53350); assay: Inhibition of recombinant PLK1
[7] = target: Serine/threonine-protein kinase B-raf (Homo sapiens, UniProt P15056, V600E); assay: Inhibition of recombinant B-RAF-V600E mutant; outline: as §1
[8] = target: Mitogen-activated protein kinase kinase kinase 8 (Homo sapiens, UniProt P41279); assay: Inhibition of recombinant COT
Ephrin type-B receptor 4 = target: T2, Ephrin type-B receptor 4 (Homo sapiens, UniProt P54760); assay: Inhibition of recombinant EPHB4; outline: as §1
T2 sequence (P54760 whole entry): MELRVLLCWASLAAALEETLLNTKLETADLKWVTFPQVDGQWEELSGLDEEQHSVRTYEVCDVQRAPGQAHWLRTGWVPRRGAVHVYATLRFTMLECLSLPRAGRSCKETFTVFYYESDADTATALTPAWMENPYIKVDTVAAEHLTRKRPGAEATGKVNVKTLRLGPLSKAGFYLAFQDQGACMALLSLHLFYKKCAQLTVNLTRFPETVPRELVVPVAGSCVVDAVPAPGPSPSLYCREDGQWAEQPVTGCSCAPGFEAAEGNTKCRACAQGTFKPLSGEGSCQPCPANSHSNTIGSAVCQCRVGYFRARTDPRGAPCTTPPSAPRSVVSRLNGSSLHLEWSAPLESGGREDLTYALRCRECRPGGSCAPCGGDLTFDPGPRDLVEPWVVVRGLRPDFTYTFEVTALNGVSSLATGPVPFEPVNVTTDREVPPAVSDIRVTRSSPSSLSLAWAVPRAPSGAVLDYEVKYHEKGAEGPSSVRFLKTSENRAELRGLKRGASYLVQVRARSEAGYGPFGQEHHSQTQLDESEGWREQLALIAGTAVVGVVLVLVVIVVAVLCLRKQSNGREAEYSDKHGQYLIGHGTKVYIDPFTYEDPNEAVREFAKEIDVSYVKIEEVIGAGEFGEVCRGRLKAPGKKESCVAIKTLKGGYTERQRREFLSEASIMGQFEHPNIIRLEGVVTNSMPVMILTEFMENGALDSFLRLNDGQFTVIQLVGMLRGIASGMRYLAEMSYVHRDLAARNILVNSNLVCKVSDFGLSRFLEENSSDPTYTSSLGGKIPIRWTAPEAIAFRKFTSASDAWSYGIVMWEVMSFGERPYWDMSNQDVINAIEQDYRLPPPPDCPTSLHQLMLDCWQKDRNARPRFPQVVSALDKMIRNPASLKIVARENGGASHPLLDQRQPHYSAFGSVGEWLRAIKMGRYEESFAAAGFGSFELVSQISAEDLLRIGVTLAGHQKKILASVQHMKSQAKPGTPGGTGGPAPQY

[9] = target: Receptor tyrosine-protein kinase erbB-2 (Homo sapiens, UniProt P04626); assay: Inhibition of recombinant ERBB2
Chain of Receptor tyrosine-protein kinase erbB-2 (P04626 whole entry): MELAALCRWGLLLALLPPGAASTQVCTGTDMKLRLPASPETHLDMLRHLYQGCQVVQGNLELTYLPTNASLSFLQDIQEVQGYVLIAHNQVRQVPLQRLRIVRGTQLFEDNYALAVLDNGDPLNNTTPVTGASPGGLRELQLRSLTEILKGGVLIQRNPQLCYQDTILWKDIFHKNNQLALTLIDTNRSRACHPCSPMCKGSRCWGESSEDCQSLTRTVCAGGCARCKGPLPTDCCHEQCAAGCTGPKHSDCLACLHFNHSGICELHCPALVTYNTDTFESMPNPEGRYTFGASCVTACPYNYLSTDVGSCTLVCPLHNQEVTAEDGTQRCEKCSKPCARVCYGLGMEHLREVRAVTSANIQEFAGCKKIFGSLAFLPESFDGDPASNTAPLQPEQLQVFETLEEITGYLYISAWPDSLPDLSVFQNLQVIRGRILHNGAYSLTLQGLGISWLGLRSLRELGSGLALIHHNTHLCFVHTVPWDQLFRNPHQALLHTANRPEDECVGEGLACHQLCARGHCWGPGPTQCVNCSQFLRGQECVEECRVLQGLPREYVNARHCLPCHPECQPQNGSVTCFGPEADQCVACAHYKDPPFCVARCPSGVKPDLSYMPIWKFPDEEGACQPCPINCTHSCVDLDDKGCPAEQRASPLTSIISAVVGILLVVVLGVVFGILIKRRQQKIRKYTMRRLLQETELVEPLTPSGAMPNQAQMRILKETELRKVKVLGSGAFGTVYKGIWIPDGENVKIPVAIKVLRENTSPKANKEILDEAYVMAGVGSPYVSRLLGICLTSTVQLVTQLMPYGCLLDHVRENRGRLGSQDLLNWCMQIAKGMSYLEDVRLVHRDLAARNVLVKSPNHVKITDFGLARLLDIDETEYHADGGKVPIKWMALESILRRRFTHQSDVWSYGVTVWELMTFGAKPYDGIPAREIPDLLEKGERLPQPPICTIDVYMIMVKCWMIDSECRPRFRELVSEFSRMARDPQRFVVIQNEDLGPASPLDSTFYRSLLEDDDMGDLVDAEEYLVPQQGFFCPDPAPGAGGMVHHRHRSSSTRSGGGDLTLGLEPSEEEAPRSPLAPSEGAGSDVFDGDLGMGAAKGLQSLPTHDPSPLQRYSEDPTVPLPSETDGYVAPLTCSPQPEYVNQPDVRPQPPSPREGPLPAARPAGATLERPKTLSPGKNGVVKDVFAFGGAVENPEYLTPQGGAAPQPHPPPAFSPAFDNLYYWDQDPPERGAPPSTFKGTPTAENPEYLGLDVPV

Chain of Insulin-like growth factor 1 receptor (P08069 31-736 limits assumed): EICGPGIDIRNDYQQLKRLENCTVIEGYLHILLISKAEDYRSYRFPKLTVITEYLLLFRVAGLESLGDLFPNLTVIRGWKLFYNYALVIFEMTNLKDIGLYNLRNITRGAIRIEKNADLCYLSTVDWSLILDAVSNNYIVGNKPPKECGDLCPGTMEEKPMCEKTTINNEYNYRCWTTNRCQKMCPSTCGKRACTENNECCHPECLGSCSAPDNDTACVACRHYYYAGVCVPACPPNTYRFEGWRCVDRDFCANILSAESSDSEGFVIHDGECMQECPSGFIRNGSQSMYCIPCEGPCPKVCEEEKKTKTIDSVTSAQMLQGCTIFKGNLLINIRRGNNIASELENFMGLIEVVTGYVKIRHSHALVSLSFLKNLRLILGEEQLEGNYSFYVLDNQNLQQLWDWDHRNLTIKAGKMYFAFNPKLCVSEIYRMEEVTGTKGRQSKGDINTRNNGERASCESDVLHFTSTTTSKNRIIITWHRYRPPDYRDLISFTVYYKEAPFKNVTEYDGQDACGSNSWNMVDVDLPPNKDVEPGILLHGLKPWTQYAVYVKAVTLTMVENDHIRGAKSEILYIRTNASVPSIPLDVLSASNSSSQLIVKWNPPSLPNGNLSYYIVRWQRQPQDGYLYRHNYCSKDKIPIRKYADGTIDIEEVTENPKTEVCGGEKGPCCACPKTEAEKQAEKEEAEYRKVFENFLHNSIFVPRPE
Chain of Insulin-like growth factor 1 receptor (P08069 741-1367 limits assumed): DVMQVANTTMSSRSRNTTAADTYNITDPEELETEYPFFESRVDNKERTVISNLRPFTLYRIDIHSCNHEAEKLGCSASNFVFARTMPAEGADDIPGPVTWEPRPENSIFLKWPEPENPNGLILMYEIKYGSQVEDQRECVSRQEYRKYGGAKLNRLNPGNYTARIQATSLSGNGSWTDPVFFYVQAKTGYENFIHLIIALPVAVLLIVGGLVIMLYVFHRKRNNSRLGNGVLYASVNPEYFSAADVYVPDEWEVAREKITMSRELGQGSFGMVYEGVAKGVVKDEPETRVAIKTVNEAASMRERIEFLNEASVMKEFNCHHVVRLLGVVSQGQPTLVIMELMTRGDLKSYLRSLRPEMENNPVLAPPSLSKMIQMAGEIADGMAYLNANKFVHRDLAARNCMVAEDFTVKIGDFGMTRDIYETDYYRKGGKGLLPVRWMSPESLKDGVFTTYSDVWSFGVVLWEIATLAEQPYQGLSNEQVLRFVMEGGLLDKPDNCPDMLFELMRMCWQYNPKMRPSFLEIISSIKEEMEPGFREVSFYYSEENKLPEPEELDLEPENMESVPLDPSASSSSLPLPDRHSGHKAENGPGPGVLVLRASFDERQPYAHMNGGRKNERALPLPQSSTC
Chain of Serine/threonine-protein kinase PLK1 (P53350 whole entry): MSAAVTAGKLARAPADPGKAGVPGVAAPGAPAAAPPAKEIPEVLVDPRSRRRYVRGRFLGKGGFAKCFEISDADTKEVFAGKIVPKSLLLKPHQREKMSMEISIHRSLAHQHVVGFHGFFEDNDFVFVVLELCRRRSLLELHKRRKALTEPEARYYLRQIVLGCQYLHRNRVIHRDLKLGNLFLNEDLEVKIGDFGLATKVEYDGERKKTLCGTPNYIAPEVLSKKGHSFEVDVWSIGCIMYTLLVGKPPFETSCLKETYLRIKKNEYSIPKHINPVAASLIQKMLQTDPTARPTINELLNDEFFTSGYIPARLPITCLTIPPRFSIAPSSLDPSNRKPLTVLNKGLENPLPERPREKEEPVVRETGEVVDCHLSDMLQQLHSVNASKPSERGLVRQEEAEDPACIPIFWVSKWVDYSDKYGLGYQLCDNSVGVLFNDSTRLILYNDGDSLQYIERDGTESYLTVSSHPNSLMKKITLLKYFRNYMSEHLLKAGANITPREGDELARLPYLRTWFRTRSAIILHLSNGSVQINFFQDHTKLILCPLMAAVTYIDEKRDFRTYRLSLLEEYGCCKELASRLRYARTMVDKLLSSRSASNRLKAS
Chain of Serine/threonine-protein kinase B-raf (P15056 2-766 V600E limits assumed): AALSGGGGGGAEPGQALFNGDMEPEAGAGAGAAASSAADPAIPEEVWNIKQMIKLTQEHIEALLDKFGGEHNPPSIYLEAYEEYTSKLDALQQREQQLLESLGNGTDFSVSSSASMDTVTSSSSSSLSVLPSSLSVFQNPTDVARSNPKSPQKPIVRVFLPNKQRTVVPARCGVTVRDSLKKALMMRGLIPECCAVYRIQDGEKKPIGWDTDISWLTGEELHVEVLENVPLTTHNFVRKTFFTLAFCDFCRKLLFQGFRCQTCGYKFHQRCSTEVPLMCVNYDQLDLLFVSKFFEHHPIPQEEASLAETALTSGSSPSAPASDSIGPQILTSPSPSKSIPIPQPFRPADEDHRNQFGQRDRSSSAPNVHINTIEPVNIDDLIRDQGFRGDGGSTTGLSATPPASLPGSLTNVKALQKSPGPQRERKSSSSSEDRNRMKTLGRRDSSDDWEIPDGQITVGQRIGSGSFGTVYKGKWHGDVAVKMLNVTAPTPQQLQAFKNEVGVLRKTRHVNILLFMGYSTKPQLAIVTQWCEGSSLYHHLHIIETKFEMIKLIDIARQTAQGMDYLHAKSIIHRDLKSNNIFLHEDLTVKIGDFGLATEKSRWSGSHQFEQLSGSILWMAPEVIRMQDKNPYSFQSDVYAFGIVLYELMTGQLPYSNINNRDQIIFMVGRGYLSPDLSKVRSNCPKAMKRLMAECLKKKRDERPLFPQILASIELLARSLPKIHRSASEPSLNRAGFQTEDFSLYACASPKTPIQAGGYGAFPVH
Chain of Cyclin-dependent kinase 4/G1/S-specific cyclin-D1 (P11802 whole entry): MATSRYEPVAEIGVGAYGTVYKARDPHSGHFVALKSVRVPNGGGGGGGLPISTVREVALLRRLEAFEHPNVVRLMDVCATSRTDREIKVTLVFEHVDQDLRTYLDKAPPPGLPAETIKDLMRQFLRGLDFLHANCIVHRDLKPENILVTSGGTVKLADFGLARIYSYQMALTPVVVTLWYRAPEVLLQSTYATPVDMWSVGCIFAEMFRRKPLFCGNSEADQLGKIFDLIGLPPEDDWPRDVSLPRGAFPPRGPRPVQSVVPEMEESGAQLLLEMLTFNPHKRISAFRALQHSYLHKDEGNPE
Chain of Cyclin-dependent kinase 4/G1/S-specific cyclin-D1 (P24385 whole entry, further chain): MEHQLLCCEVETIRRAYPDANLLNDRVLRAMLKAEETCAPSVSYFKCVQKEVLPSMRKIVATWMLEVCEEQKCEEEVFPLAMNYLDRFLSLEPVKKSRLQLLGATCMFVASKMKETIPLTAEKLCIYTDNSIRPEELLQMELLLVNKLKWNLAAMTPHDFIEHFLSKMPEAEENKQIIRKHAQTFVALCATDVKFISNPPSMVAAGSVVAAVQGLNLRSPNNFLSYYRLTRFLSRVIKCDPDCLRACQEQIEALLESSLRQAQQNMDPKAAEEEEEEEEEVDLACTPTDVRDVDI
Chain of Mitogen-activated protein kinase kinase kinase 8 (P41279 whole entry): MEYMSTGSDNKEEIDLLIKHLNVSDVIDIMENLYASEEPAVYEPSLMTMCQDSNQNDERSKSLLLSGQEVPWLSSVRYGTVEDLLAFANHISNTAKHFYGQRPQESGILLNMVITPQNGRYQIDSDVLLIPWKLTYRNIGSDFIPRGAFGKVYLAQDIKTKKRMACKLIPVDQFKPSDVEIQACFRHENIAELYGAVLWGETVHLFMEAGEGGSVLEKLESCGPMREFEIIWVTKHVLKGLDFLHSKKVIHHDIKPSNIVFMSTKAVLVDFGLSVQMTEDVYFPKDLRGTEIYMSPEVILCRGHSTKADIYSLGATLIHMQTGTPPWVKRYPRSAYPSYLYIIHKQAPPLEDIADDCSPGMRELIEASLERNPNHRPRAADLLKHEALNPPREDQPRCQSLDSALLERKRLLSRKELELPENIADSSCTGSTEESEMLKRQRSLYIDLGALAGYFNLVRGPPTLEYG

Structure (SMILES): COc1cc(O)c2c(c1)-c1cc(O)c(O)cc1COC2=O [Alterlactone]
- IC50 [1]: > 34.6 µM
- IC50 (Insulin receptor): > 34.6 µM
- IC50 (Angiopoietin-1 receptor): > 34.6 µM
- IC50 [2]: > 34.6 µM
- IC50 [3]: > 34.6 µM
- IC50 [4]: > 34.6 µM
- IC50 [5]: > 34.6 µM
- IC50 [6]: > 34.6 µM
- IC50 [7]: > 34.6 µM
- IC50 [8]: > 34.6 µM
- IC50 (Ephrin type-B receptor 4): > 34.6 µM
- IC50 [9]: > 34.6 µM

Structure (SMILES): COc1cc(O)c2c(c1)C1(OC2=O)C(=O)C(=O)CC1C (configuration not stated) [TALAROFLAVONE]
- IC50 [1]: > 36.2 µM
- IC50 (Angiopoietin-1 receptor): > 36.2 µM
- IC50 [2]: > 36.2 µM
- IC50 [3]: > 36.2 µM
- IC50 [4]: > 36.2 µM
- IC50 [6]: > 36.2 µM
- IC50 [7]: > 36.2 µM
- IC50 [8]: > 36.2 µM
- IC50 (Ephrin type-B receptor 4): > 36.2 µM
- IC50 [9]: > 36.2 µM

— BindingDB's records for doi:10.1021/np070447m (2008)
